Source: ChEMBL document CHEMBL5724801, “EUbOPEN Chemogenomics Library - Multiplex” (2024)
Values joined by “and” are separate entries in the source; they are usually repeats but may differ in a detail not shown here. Identical values can stand only once.

Tested on: HEK-293T
Assay: Multiplex assay against HEK293T
Assay type: toxicity, cell-based
Conditions: human
Outline: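 At seeding, live cells were stained with Hoechst33342, BioTracker Green Microtubule Cytoskeleton Dye, MitoTracker Red and Annexin V Alexa Fluor 680. After compound addition they were imaged on a CQ1 microscope at 37°C and 5% CO2, and CellPathfinder machine-learning gating sorted them into Hoechst high-intensity objects or normal cells, with normal cells further split into healthy, pyknosed or fragmented nuclei and pyknosed cells into mitotic or apoptotic. Tubulin, mitochondrial-mass and membrane-permeability phenotypes are given as per cents of cells with healthy nuclei.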

[1] = 12 h, 1 µM, compound concentration 1 uM
[2] = 12 h, 10 µM, compound concentration 10 uM
[3] = 24 h, 1 µM, compound concentration 1 uM
[4] = 24 h, 10 µM, compound concentration 10 uM
[5] = 48 h, 1 µM, compound concentration 1 uM
[6] = 48 h, 10 µM, compound concentration 10 uM

SMILES: CC(C)CNc1nc(N2CCN(CC3CCCOC3)CC2)ncc1C(=O)NCc1ccccc1 (centres undefined)
- Population Apoptotic (%) [1]: 11.7% and 11.21%
- Population Fragmented Nuclei (%) [1]: 1.89% and 4.9%
- Population Hoechst High Intensity Objects (%) [1]: 0.31% and 0%
- Population Membrane Permeable-Phenotype (%) [1]: 0%
- Population Mitotic Cells (%) [1]: 88.3% and 88.79%
- Population Normal (%) [1]: 99.69% and 100%
- Population Pyknosed Nuclei (%) [1]: 53.94% and 81.12%
- Population Tubulin-Different-Phenotype (%) [1]: 13.57% and 25%
- Total Cell Count [1]: 318 and 143
- Population Apoptotic (%) [2]: 30.6% and 27.73%
- Population Fragmented Nuclei (%) [2]: 4.29% and 5.11%
- Population Hoechst High Intensity Objects (%) [2]: 1.06% and 0%
- Population Membrane Permeable-Phenotype (%) [2]: 0%
- Population Mitochondria Different-Phenotype (%) [2]: 23.53% and 63.64%
- Population Mitotic Cells (%) [2]: 69.4% and 72.27%
- Population Normal (%) [2]: 98.94% and 100%
- Population Pyknosed Nuclei (%) [2]: 65.36% and 86.86%
- Population Tubulin-Different-Phenotype (%) [2]: 85.88% and 81.82%
- Total Cell Count [2]: 283 and 137
- Population Apoptotic (%) [3]: 21.51% and 22.81%
- Population Fragmented Nuclei (%) [3]: 1.41% and 5.26%
- Population Hoechst High Intensity Objects (%) [3]: 0.2% and 0%
- Population Membrane Permeable-Phenotype (%) [3]: 1.89% and 0%
- Population Mitochondria Different-Phenotype (%) [3]: 30.6% and 36.67%
- Population Mitotic Cells (%) [3]: 78.49% and 77.19%
- Population Normal (%) [3]: 99.8% and 100%
- Population Pyknosed Nuclei (%) [3]: 34.68% and 75%
- Population Tubulin-Different-Phenotype (%) [3]: 28.71% and 13.33%
- Population Apoptotic (%) [4]: 59.41% and 71.68%
- Population Fragmented Nuclei (%) [4]: 4.91% and 5.67%
- Population Hoechst High Intensity Objects (%) [4]: 0.61% and 0%
- Population Membrane Permeable-Phenotype (%) [4]: 0%
- Population Mitochondria Different-Phenotype (%) [4]: 72.86% and 75%
- Population Mitotic Cells (%) [4]: 40.59% and 28.32%
- Population Normal (%) [4]: 99.39% and 100%
- Population Pyknosed Nuclei (%) [4]: 52.15% and 80.14%
- Population Tubulin-Different-Phenotype (%) [4]: 90.71% and 75%
- Total Cell Count [4]: 328 and 141
- Population Apoptotic (%) [5]: 7.95% and 20.65%
- Population Fragmented Nuclei (%) [5]: 1.03% and 6.84%
- Population Healthy Nuclei (%) [5]: 83.45% and 44.74%
- Population Hoechst High Intensity Objects (%) [5]: 0%
- Population Membrane Permeable-Phenotype (%) [5]: 2.71% and 1.18%
- Population Mitochondria Different-Phenotype (%) [5]: 49.88% and 61.18%
- Population Mitotic Cells (%) [5]: 92.05% and 79.35%
- Population Normal (%) [5]: 100%
- Population Apoptotic (%) [6]: 64.8% and 78.16%
- Population Fragmented Nuclei (%) [6]: 2.93% and 2.01%
- Population Healthy Nuclei (%) [6]: 60.41% and 39.6%
- Population Hoechst High Intensity Objects (%) [6]: 0.87% and 1.32%
- Population Membrane Permeable-Phenotype (%) [6]: 0.97% and 3.39%
- Population Mitochondria Different-Phenotype (%) [6]: 96.6% and 88.14%
- Population Mitotic Cells (%) [6]: 35.2% and 21.84%
- Population Normal (%) [6]: 99.13% and 98.68%
- Population Pyknosed Nuclei (%) [6]: 36.66% and 58.39%
- Population Tubulin-Different-Phenotype (%) [6]: 73.3% and 91.53%
- Total Cell Count [6]: 344 and 151

SMILES: O=C1CSC(=O)N1C(CCc1ccncc1)COc1ccc(-c2cccc([N+](=O)[O-])c2)cc1 (centres undefined)
- Population Apoptotic (%) [1]: 18.32% and 7.02%
- Population Fragmented Nuclei (%) [1]: 3.08% and 7.35%
- Population Hoechst High Intensity Objects (%) [1]: 0.76% and 0%
- Population Membrane Permeable-Phenotype (%) [1]: 2.48% and 0%
- Population Mitochondria Different-Phenotype (%) [1]: 25.62% and 16.67%
- Population Mitotic Cells (%) [1]: 81.68% and 92.98%
- Population Normal (%) [1]: 99.24% and 100%
- Population Pyknosed Nuclei (%) [1]: 50.38% and 83.82%
- Total Cell Count [1]: 262 and 136
- Population Apoptotic (%) [2]: 45.8% and 41.28%
- Population Fragmented Nuclei (%) [2]: 3.51% and 3.1%
- Population Healthy Nuclei (%) [2]: 19.88% and 12.4%
- Population Hoechst High Intensity Objects (%) [2]: 0.58% and 0%
- Population Membrane Permeable-Phenotype (%) [2]: 0%
- Population Mitochondria Different-Phenotype (%) [2]: 32.35% and 18.75%
- Population Mitotic Cells (%) [2]: 54.2% and 58.72%
- Population Normal (%) [2]: 99.42% and 100%
- Population Pyknosed Nuclei (%) [2]: 76.61% and 84.5%
- Population Tubulin-Different-Phenotype (%) [2]: 70.59% and 62.5%
- Total Cell Count [2]: 172 and 129
- Population Apoptotic (%) [3]: 27.34% and 23.23%
- Population Fragmented Nuclei (%) [3]: 4.44% and 4.69%
- Population Hoechst High Intensity Objects (%) [3]: 0.52% and 0%
- Population Membrane Permeable-Phenotype (%) [3]: 0.42% and 0%
- Population Mitochondria Different-Phenotype (%) [3]: 35.71% and 17.39%
- Population Mitotic Cells (%) [3]: 72.66% and 76.77%
- Population Normal (%) [3]: 99.48% and 100%
- Population Pyknosed Nuclei (%) [3]: 33.42% and 77.34%
- Population Apoptotic (%) [4]: 78.62% and 78.15%
- Population Fragmented Nuclei (%) [4]: 2.66% and 5.11%
- Population Healthy Nuclei (%) [4]: 20.21% and 8.03%
- Population Hoechst High Intensity Objects (%) [4]: 1.05% and 0.72%
- Population Membrane Permeable-Phenotype (%) [4]: 0%
- Population Mitochondria Different-Phenotype (%) [4]: 81.58% and 63.64%
- Population Mitotic Cells (%) [4]: 21.38% and 21.85%
- Population Normal (%) [4]: 98.95% and 99.28%
- Population Pyknosed Nuclei (%) [4]: 77.13% and 86.86%
- Population Tubulin-Different-Phenotype (%) [4]: 100% and 45.45%
- Total Cell Count [4]: 190 and 138
- Population Apoptotic (%) [5]: 14.91% and 17.91%
- Population Fragmented Nuclei (%) [5]: 2.27% and 5.07%
- Population Healthy Nuclei (%) [5]: 82.51% and 46.38%
- Population Hoechst High Intensity Objects (%) [5]: 0%
- Population Membrane Permeable-Phenotype (%) [5]: 2.59% and 1.56%
- Population Mitochondria Different-Phenotype (%) [5]: 37.38% and 28.12%
- Population Mitotic Cells (%) [5]: 85.09% and 82.09%
- Population Normal (%) [5]: 100%
- Population Apoptotic (%) [6]: 71.68% and 69.07%
- Population Fragmented Nuclei (%) [6]: 2.88% and 7.56%
- Population Hoechst High Intensity Objects (%) [6]: 1.89% and 0%
- Population Membrane Permeable-Phenotype (%) [6]: 3.37% and 0%
- Population Mitochondria Different-Phenotype (%) [6]: 95.51% and 84.62%
- Population Mitotic Cells (%) [6]: 28.32% and 30.93%
- Population Normal (%) [6]: 98.11% and 100%
- Population Pyknosed Nuclei (%) [6]: 54.33% and 81.51%
- Population Tubulin-Different-Phenotype (%) [6]: 84.27% and 69.23%
- Total Cell Count [6]: 212 and 119
